Measurements published in ChEMBL document CHEMBL4339227, “Stereoselective Synthesis of C-2 Alkylated Trihydroxypiperidines: Novel Pharmacological Chaperones for Gaucher Disease” (ACS Med Chem Lett, 2019).
Calls of active or inactive are those of the source. The calls are words filed in the database; no cut-off is given here.

Legend:
[1] = Inhibition of GCase in human leukocytes extracts using 4-methylumbelliferyl-beta-D-glucoside substrate incubated for 1 hr by spectrophotometry; type: cell-based
Outline: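 Human leukocyte homogenates were used as the GCase source. IC50 was derived from GCase activity measured across a range of inhibitor concentrations.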

Homo sapiens [2] = organism: Homo sapiens; experiment: Chaperone activity at GCase N370/RecNcil mutant in human fibroblasts derived from Gaucher patient assessed as increase in GCase activity at 50 nM incubated for 4 days using 4-methylumbelliferyl-beta-D-glucoside substrate by spectrophotometry relative to untreated control
Homo sapiens [3] = organism: Homo sapiens; experiment: Inhibition of GCase in human leukocytes extracts at 1 mM using 4-methylumbelliferyl-beta-D-glucoside substrate incubated for 1 hr by spectrophotometry relative to untreated control; type: cell-based
Outline: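 Human leukocyte homogenates were used as the GCase source. Enzyme activity was measured with the test compound at 1 mM, and the result was expressed as percent inhibition.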

Homo sapiens [4] = organism: Homo sapiens; experiment: Chaperone activity at GCase N370/RecNcil mutant in human fibroblasts derived from Gaucher patient assessed as increase in GCase activity at 10 nM incubated for 4 days using 4-methylumbelliferyl-beta-D-glucoside substrate by spectrophotometry relative to untreated control
Homo sapiens [5] = organism: Homo sapiens; experiment: Chaperone activity at GCase N370/RecNcil mutant in human fibroblasts derived from Gaucher patient assessed as increase in GCase activity incubated for 4 days using 4-methylumbelliferyl-beta-D-glucoside substrate by spectrophotometry relative to untreated control
Homo sapiens [6] = organism: Homo sapiens; experiment: Chaperone activity at GCase N370/RecNcil mutant in human fibroblasts derived from Gaucher patient assessed as increase in GCase activity at 50 uM incubated for 4 days using 4-methylumbelliferyl-beta-D-glucoside substrate by spectrophotometry relative to untreated control
[7] = Competitive inhibition of GCase in human leukocytes extracts using 4-methylumbelliferyl-beta-D-glucoside substrate incubated for 1 hr by spectrophotometry; type: cell-based
Homo sapiens [8] = organism: Homo sapiens; experiment: Chaperone activity at GCase N370/RecNcil mutant in human fibroblasts derived from Gaucher patient assessed as increase in GCase activity at 10 uM incubated for 4 days using 4-methylumbelliferyl-beta-D-glucoside substrate by spectrophotometry relative to untreated control
Homo sapiens [9] = organism: Homo sapiens; experiment: Chaperone activity at GCase L444P GBA gene mutant mutant in human fibroblasts derived from Gaucher patient assessed as increase in GCase activity at 100 uM incubated for 4 days using 4-methylumbelliferyl-beta-D-glucoside substrate by spectrophotometry relative to untreated control
Homo sapiens [10] = organism: Homo sapiens; experiment: Chaperone activity at GCase N370/RecNcil mutant in human fibroblasts derived from Gaucher patient assessed as increase in GCase activity at 1 uM incubated for 4 days using 4-methylumbelliferyl-beta-D-glucoside substrate by spectrophotometry relative to untreated control
Homo sapiens [11] = organism: Homo sapiens; experiment: Chaperone activity at GCase N370/RecNcil mutant in human fibroblasts derived from Gaucher patient assessed as increase in GCase activity at 100 uM incubated for 4 days using 4-methylumbelliferyl-beta-D-glucoside substrate by spectrophotometry relative to untreated control
Homo sapiens [12] = organism: Homo sapiens; experiment: Chaperone activity at GCase N370/RecNcil mutant in human fibroblasts derived from Gaucher patient assessed as increase in GCase activity at 100 uM relative to untreated control

SMILES	IC50 [1]	inhibition (Homo sapiens [3])	other results
CCCCCCCCCCC[C@@H]1NC[C@@H](O)[C@@H](O)[C@@H]1O	100 µM	96%	fold change (FC) (Homo sapiens [2]): 1.3
CCCCCCCC[C@@H]1NC[C@@H](O)[C@@H](O)[C@@H]1O	93.5 µM	80%	fold change (FC) (Homo sapiens [4]): 1.3
CCCCCCCC[C@H]1NC[C@@H](O)[C@@H](O)[C@@H]1O	29.3 µM	100%	fold change (FC) (Homo sapiens [4]): 1.4; fold change (FC) (Homo sapiens [6]): 1.9; Ki [7]: 18.5 µM; fold change (FC) (Homo sapiens [8]): 1.6; fold change (FC) (Homo sapiens [9]): 1.8
CCCCCCCC[C@H]1[C@@H](O)[C@H](O)[C@H](O)CN1C	> 1000 µM	50%	
CCCCCCCCCCCC[C@H]1NC[C@@H](O)[C@@H](O)[C@@H]1O	1.5 µM	95%	fold change (FC) (Homo sapiens [10]): 1.4; Ki [7]: 3.6 µM
CCCCCCCCN1C[C@@H](O)C(O)[C@H](O)C1	30 µM	98%	fold change (FC) (Homo sapiens [11]): 1.26; fold change (FC) (Homo sapiens [12]): 1.25
CCCCCCCCCCC[C@H]1NC[C@@H](O)[C@@H](O)[C@@H]1O	7 µM	100%	fold change (FC) (Homo sapiens [2]): 1.2

Further lines, with some results ahead:

IC50 [1]	inhibition (Homo sapiens [3])	SMILES	other results
160 µM	88%	CCCCCCCCCCCCC[C@@H]1NC[C@@H](O)[C@@H](O)[C@@H]1O	Activity (Homo sapiens [5]): inactive
9 µM	98%	CCCCCCCCCCCCC[C@H]1NC[C@@H](O)[C@@H](O)[C@@H]1O	
23.3 µM	91%	CCCCCCCCCCCC[C@@H]1NC[C@@H](O)[C@@H](O)[C@@H]1O	fold change (FC) (Homo sapiens [10]): 1.4
